Assay results taken from ChEMBL document CHEMBL1135628, “Potent and long-acting corticotropin releasing factor (CRF) receptor 2 selective peptide competitive antagonists” (J Med Chem, 2002).

Experiments:
[1] = target: Corticotropin-releasing factor receptor 2 (Mus musculus) (UniProt Q60748); test: Inhibition of recombinant mouse corticotropin releasing factor receptor 2 beta (CRF2beta) assayed using nonselective [125I]-labeled agonist [Tyr0,Glu1,Nle17]-sauvagine as radioligand
[2] = target: T1, Corticotropin-releasing factor receptor 1 (Homo sapiens, UniProt P34998); test: Inhibition of recombinant corticotropin releasing factor receptor 1 assayed using nonselective [125I]-labeled agonist [Tyr0,Glu1,Nle17]-sauvagine
T1 sequence (P34998 whole entry): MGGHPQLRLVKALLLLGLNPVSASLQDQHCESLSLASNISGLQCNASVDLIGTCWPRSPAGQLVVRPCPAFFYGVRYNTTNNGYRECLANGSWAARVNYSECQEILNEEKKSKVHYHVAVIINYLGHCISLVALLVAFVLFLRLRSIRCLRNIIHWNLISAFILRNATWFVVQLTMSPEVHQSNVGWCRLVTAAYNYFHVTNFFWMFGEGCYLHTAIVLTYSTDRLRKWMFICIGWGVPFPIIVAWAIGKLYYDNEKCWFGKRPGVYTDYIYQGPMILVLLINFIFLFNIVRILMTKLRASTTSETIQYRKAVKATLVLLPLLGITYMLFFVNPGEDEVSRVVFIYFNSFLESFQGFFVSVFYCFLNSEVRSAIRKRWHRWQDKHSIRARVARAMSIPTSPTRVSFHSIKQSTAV
In short: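 Crude plasma membranes from stable CHO lines expressing hCRF1 or mCRF2β, stored in 10% sucrose at -80 °C. Incubated 90 min at room temperature, then washed and filtered. IC50 taken from one representative assay, repeated at least twice.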

Sequence of Corticotropin-releasing factor receptor 2 (Mus musculus) (Q60748 whole entry, looked up): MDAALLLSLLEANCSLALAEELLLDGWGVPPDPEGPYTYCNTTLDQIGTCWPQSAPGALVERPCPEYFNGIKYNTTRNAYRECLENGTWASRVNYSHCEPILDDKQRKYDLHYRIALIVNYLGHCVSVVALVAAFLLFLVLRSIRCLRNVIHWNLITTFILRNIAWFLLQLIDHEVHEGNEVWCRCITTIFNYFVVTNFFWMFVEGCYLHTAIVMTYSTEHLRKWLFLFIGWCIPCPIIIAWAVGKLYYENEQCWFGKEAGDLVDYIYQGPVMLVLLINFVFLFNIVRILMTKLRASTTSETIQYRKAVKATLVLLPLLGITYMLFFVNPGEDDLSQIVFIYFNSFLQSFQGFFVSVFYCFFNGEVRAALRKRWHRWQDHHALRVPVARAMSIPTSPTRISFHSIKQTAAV

SMILES | IC50 [1] [nM] | IC50 [2] [nM]
CCCC[C@H](NC(=O)[C@H](CCCCN)NC(=O)[C@H](CCCN=C(N)N)NC(=O)[C@H](CC(C)C)NC(=O)[C@](C)(CC(C)C)NC(=O)[C@H](Cc1c[nH]cn1)NC(=O)[C@@H](Cc1ccccc1)NC(=O)[C@H](CO)NC(=O)[C@H](CC(C)C)NC(=O)[C@H](CC(=O)O)NC(C)=O)C(=O)N[C@H](C(=O)N[C@@H](CCC(=O)O)C(=O)N[C@H](C(=O)N[C@@H](CCC(=O)O)C(=O)N[C@@H](CCCCN)C(=O)N[C@@H](CCC(N)=O)C(=O)N[C@@H](CCC(=O)O)C(=O)N[C@@H](CCCCN)C(=O)N[C@@H](CCC(=O)O)C(=O)N[C@@H](CCCCN)C(=O)N[C@@H](CCC(N)=O)C(=O)N[C@H]1CCC(=O)NCCCC[C@@H](C(=O)N[C@@H](CC(N)=O)C(=O)N[C@@H](CCCN=C(N)N)C(=O)N[C@@H](CC(C)C)C(=O)N[C@@H](CC(C)C)C(=O)N[C@@H](CC(C)C)C(=O)N[C@@H](CC(=O)O)C(=O)N[C@@](C)(CC(C)C)C(=O)N[C@H](C(N)=O)[C@@H](C)CC)NC(=O)[C@H](C)NC(=O)[C@H](C)NC1=O)[C@@H](C)CC)[C@@H](C)CC | 1.2 | 0.24
CCCC[C@H](NC(=O)[C@H](CCCCN)NC(=O)[C@H](CCCN=C(N)N)NC(=O)[C@H](CC(C)C)NC(=O)[C@](C)(CC(C)C)NC(=O)[C@H](Cc1c[nH]cn1)NC(=O)[C@@H](Cc1ccccc1)NC(=O)[C@H](CO)NC(=O)[C@H](CC(C)C)NC(=O)[C@H](CC(=O)O)NC(C)=O)C(=O)N[C@H](C(=O)N[C@@H](CCC(=O)O)C(=O)N[C@H](C(=O)N[C@@H](CCC(=O)O)C(=O)N[C@@H](CCCCN)C(=O)N[C@@H](CCC(N)=O)C(=O)N[C@@H](CCC(=O)O)C(=O)N[C@@H](CCCCN)C(=O)N[C@@H](CCC(=O)O)C(=O)N[C@@H](CCCCN)C(=O)N[C@H]1CCC(=O)NCCCC[C@@H](C(=O)N[C@@H](CC(N)=O)C(=O)N[C@@H](CC(N)=O)C(=O)N[C@@H](CCCN=C(N)N)C(=O)N[C@@H](CC(C)C)C(=O)N[C@@H](CC(C)C)C(=O)N[C@@H](CC(C)C)C(=O)N[C@@H](CC(=O)O)C(=O)N[C@@](C)(CC(C)C)C(=O)N[C@H](C(N)=O)[C@@H](C)CC)NC(=O)[C@H](C)NC(=O)[C@H](CCC(N)=O)NC1=O)[C@@H](C)CC)[C@@H](C)CC | 0.57 | 7.7
CCCC[C@H](NC(=O)[C@H](CCCCN)NC(=O)[C@H](CCCN=C(N)N)NC(=O)[C@H](CC(C)C)NC(=O)[C@](C)(CC(C)C)NC(=O)[C@H](Cc1c[nH]cn1)NC(=O)[C@@H](Cc1ccccc1)NC(=O)[C@H](CO)NC(=O)[C@H](CC(C)C)NC(=O)[C@H](CC(=O)O)NC(C)=O)C(=O)N[C@H](C(=O)N[C@@H](CCC(=O)O)C(=O)N[C@H](C(=O)N[C@@H](CCC(=O)O)C(=O)N[C@@H](CCCCN)C(=O)N[C@@H](CCC(N)=O)C(=O)N[C@@H](CCC(=O)O)C(=O)N[C@@H](CCCCN)C(=O)N[C@@H](CCC(=O)O)C(=O)N[C@@H](CCCCN)C(=O)N[C@@H](CCC(N)=O)C(=O)N[C@@H](CCC(N)=O)C(=O)N[C@H]1CCC(=O)NCCCC[C@@H](C(=O)N[C@@H](CCCN=C(N)N)C(=O)N[C@@H](CC(C)C)C(=O)N[C@@H](CC(C)C)C(=O)N[C@@H](CC(C)C)C(=O)N[C@@H](CC(=O)O)C(=O)N[C@@](C)(CC(C)C)C(=O)N[C@H](C(N)=O)[C@@H](C)CC)NC(=O)[C@H](CC(N)=O)NC(=O)[C@H](C)NC1=O)[C@@H](C)CC)[C@@H](C)CC | 81 | > 500
CCCC[C@H](NC(=O)[C@H](CCCCN)NC(=O)[C@H](CCCN=C(N)N)NC(=O)[C@H](CC(C)C)NC(=O)[C@](C)(CC(C)C)NC(=O)[C@H](Cc1c[nH]cn1)NC(=O)[C@@H](Cc1ccccc1)NC(=O)[C@H](CO)NC(=O)[C@H](CC(C)C)NC(=O)[C@H](CC(=O)O)NC(C)=O)C(=O)N[C@H](C(=O)N[C@@H](CCC(=O)O)C(=O)N[C@H](C(=O)N[C@@H](CCC(=O)O)C(=O)N[C@@H](CCCCN)C(=O)N[C@@H](CCC(N)=O)C(=O)N[C@@H](CCC(=O)O)C(=O)N[C@@H](CCCCN)C(=O)N[C@@H](CCC(=O)O)C(=O)N[C@@H](CCCCN)C(=O)N[C@@H](CCC(N)=O)C(=O)N[C@@H](CCC(N)=O)C(=O)N[C@@H](C)C(=O)N[C@@H](C)C(=O)N[C@@H](CC(N)=O)C(=O)N[C@H]1CCC(=O)NCCCC[C@@H](C(=O)N[C@@H](CC(C)C)C(=O)N[C@@H](CC(=O)O)C(=O)N[C@@](C)(CC(C)C)C(=O)N[C@H](C(N)=O)[C@@H](C)CC)NC(=O)[C@H](CC(C)C)NC(=O)[C@H](CCCN=C(N)N)NC1=O)[C@@H](C)CC)[C@@H](C)CC | > 100 | > 100
CCCC[C@H](NC(=O)[C@H](CCCCN)NC(=O)[C@H](CCCN=C(N)N)NC(=O)[C@H](CC(C)C)NC(=O)[C@](C)(CC(C)C)NC(=O)[C@H](Cc1c[nH]cn1)NC(=O)[C@@H](Cc1ccccc1)NC(=O)[C@H](CO)NC(=O)[C@H](CC(C)C)NC(=O)[C@H](CC(=O)O)NC(C)=O)C(=O)N[C@H](C(=O)N[C@@H](CCC(=O)O)C(=O)N[C@H](C(=O)N[C@@H](CCC(=O)O)C(=O)N[C@@H](CCCCN)C(=O)N[C@@H](CCC(N)=O)C(=O)N[C@@H](CCC(=O)O)C(=O)N[C@@H](CCCCN)C(=O)N[C@@H](CCC(=O)O)C(=O)N[C@H]1CCC(=O)NCCCC[C@@H](C(=O)N[C@@H](C)C(=O)N[C@@H](CC(N)=O)C(=O)N[C@@H](CC(N)=O)C(=O)N[C@@H](CCCN=C(N)N)C(=O)N[C@@H](CC(C)C)C(=O)N[C@@H](CC(C)C)C(=O)N[C@@H](CC(C)C)C(=O)N[C@@H](CC(=O)O)C(=O)N[C@@](C)(CC(C)C)C(=O)N[C@H](C(N)=O)[C@@H](C)CC)NC(=O)[C@H](CCC(N)=O)NC(=O)[C@H](CCC(N)=O)NC1=O)[C@@H](C)CC)[C@@H](C)CC | 1.3 | 45
CCCC[C@H](NC(=O)[C@H](CCCCN)NC(=O)[C@H](CCCN=C(N)N)NC(=O)[C@H](CC(C)C)NC(=O)[C@](C)(CC(C)C)NC(=O)[C@H](Cc1c[nH]cn1)NC(=O)[C@@H](Cc1ccccc1)NC(=O)[C@H](CO)NC(=O)[C@H](CC(C)C)NC(=O)[C@H](CC(=O)O)NC(C)=O)C(=O)N[C@H](C(=O)N[C@@H](CCC(=O)O)C(=O)N[C@H](C(=O)N[C@@H](CCC(=O)O)C(=O)N[C@@H](CCCCN)C(=O)N[C@@H](CCC(N)=O)C(=O)N[C@@H](CCC(=O)O)C(=O)N[C@@H](CCCCN)C(=O)N[C@@H](CCC(=O)O)C(=O)N[C@@H](CCCCN)C(=O)N[C@@H](CCC(N)=O)C(=O)N[C@@H](CCC(N)=O)C(=O)N[C@@H](C)C(=O)N[C@@H](C)C(=O)N[C@@H](CCC(N)=O)C(=O)N[C@@H](CC(N)=O)C(=O)N[C@@H](CCCN=C(N)N)C(=O)N[C@@H](CCCCNC(C)=O)C(=O)N[C@@H](CC(C)C)C(=O)N[C@@H](CC(C)C)C(=O)N[C@@H](CC(=O)O)C(=O)N[C@@](C)(CC(C)C)C(=O)N[C@H](C(N)=O)[C@@H](C)CC)[C@@H](C)CC)[C@@H](C)CC | 0.51 | 3.4
CCCC[C@H](NC(=O)[C@H](CCCCN)NC(=O)[C@H](CCCN=C(N)N)NC(=O)[C@H](CC(C)C)NC(=O)[C@](C)(CC(C)C)NC(=O)[C@H](Cc1c[nH]cn1)NC(=O)[C@@H](Cc1ccccc1)NC(=O)[C@H](CO)NC(=O)[C@H](CC(C)C)NC(=O)[C@H](CC(=O)O)NC(C)=O)C(=O)N[C@H](C(=O)N[C@@H](CCC(=O)O)C(=O)N[C@H](C(=O)N[C@@H](CCC(=O)O)C(=O)N[C@@H](CCCCN)C(=O)N[C@@H](CCC(N)=O)C(=O)N[C@@H](CCC(=O)O)C(=O)N[C@@H](CCCCN)C(=O)N[C@@H](CCC(=O)O)C(=O)N[C@@H](CCCCN)C(=O)N[C@@H](CCC(N)=O)C(=O)N[C@@H](CCC(N)=O)C(=O)N[C@@H](C)C(=O)N[C@@H](C)C(=O)N[C@@H](CC(N)=O)C(=O)N[C@@H](CC(N)=O)C(=O)N[C@H]1CCC(=O)NCCCC[C@@H](C(=O)N[C@@H](CC(=O)O)C(=O)N[C@@](C)(CC(C)C)C(=O)N[C@H](C(N)=O)[C@@H](C)CC)NC(=O)[C@H](CC(C)C)NC(=O)[C@H](CC(C)C)NC1=O)[C@@H](C)CC)[C@@H](C)CC | 17.8 | > 100
CCCC[C@H](NC(=O)[C@H](CCCCN)NC(=O)[C@H](CCCN=C(N)N)NC(=O)[C@H](CC(C)C)NC(=O)[C@](C)(CC(C)C)NC(=O)[C@H](Cc1c[nH]cn1)NC(=O)[C@@H](Cc1ccccc1)NC(=O)[C@H](CO)NC(=O)[C@H](CC(C)C)NC(=O)[C@H](CC(=O)O)NC(C)=O)C(=O)N[C@H](C(=O)N[C@@H](CCC(=O)O)C(=O)N[C@H](C(=O)N[C@@H](CCC(=O)O)C(=O)N[C@@H](CCCCN)C(=O)N[C@@H](CCC(N)=O)C(=O)N[C@@H](CCC(=O)O)C(=O)N[C@@H](CCCCN)C(=O)N[C@@H](CCC(=O)O)C(=O)N[C@@H](CCCCN)C(=O)N[C@@H](CCC(N)=O)C(=O)N[C@@H](CCC(N)=O)C(=O)N[C@@H](C)C(=O)N[C@@H](C)C(=O)N[C@@H](CC(N)=O)C(=O)N[C@@H](CC(N)=O)C(=O)N[C@@H](CCCN=C(N)N)C(=O)N[C@@H](CC(C)C)C(=O)N[C@@H](CC(C)C)C(=O)N[C@@H](CC(C)C)C(=O)N[C@@H](CC(=O)O)C(=O)N[C@@](C)(CC(C)C)C(=O)N[C@H](C(N)=O)[C@@H](C)CC)[C@@H](C)CC)[C@@H](C)CC | 0.42 | 18.4
